Screening results deposited in PubChem by Broad Institute.
DENV2 CPE rescue = inhibitors of DENV2 cytopathic effect, primary screen, cell-based, plate reader, single concentration. DENV2-infected cells, cytopathic effect rescue. CPE inhibition, % at 9.99 µM. 1.7% of 350,000 active; in the data active means CPE inhibition above about 20%, passing the limit was not always enough; inconclusive means no clear call, values can overlap the other calls; tested in BHK-21 cells
XiGFP reactiv = activators of inactive X chromosome reactivation, primary screen, imaging, XiGFP fibroblasts, GFP high-content imaging, set 2; XiGFP mouse fibroblasts, % GFP-positive cells imaging, 3 d; cells co-treated with 5-aza-dC sensitizer; scaled so ellipticine positive control = 100%; activation, % at 7.58 µM; 0.055% of 360,000 active; AID 743238, 2013;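 active means mean normalized replicate activation at least 10% and every replicate at or above 10%; inconclusive means only one of the two criteria met; inactive means mean below 10% and not all replicates reach 10%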
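Material: XiGFP fibroblasts, SV40-immortalized. Buffer or medium: DMEM plus 5-aza-dC sensitizer. Compound: single concentration per compound, delivered by pin transfer. Times: 3 days compound exposure. Controls: ellipticine 6 µM.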
E-sel inducer = E-selectin induction in HUVECs, primary screen, imaging, HUVEC, immunofluorescence imaging, single point | normalized: neutral wells 0, TNF-alpha wells 100 | activation, % at 7.58 µM | 0.37% of 260,000 active | P16581;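 active means mean E-selectin-positive cell signal at least 10% of the positive control, reached in at least 60% of replicates, without over 20% cell loss; inconclusive means no rule given, readout overlaps actives, possibly toxicity-flagged; inactive means the rest, including those meeting only one limit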
Target sequence (P16581 whole entry, looked up): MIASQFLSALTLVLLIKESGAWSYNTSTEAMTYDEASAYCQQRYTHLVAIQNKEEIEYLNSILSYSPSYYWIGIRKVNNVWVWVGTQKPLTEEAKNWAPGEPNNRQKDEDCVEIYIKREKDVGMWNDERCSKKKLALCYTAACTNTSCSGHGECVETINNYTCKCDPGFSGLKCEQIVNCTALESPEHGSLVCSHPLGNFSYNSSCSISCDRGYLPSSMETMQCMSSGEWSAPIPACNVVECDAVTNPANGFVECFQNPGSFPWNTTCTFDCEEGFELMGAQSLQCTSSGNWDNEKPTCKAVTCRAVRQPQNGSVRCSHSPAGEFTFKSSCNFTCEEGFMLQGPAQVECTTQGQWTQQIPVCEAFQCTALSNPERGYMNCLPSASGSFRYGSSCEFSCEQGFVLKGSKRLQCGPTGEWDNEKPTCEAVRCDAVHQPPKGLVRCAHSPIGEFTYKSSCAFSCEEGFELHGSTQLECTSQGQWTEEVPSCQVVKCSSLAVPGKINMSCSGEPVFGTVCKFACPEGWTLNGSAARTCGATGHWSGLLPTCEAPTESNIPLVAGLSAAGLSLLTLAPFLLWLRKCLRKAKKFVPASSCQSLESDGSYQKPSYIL
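Assay system: HUVEC primary endothelial cells. Input: 3,000 HUVEC seeded per well. Doses: one compound dose added by pin transfer. Read-out basis: % PE-positive cells. Benchmarks: TNF-alpha high, DMSO low. Detection: immunofluorescence imaging. Buffer or medium: EGM-2, gelatin.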
S100A4 MyoIIA = inhibitors of S100A4-myosin IIA peptide binding, primary screen, biochemical, fluorescence polarization, TAMRA-MyoIIA peptide. Protein S100-A4 (Homo sapiens), P26447. inhibition, % at 10.7 µM. 0.14% of 360,000 active;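 active means mean inhibition of at least 70% across replicates, with every replicate also reaching that level; inconclusive means mean inhibition reaches 70% but some replicates fall short; inactive means mean inhibition below 70%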
Target sequence (P26447 whole entry, looked up): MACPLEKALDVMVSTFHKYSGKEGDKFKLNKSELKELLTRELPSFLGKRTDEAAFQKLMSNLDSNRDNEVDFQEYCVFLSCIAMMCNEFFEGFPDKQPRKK
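Assay system: human S100A4 monomer with TAMRA-labelled myosin IIA peptide / Buffer or medium: Calcium-containing HEPES buffer, pH 7.2 / Reagent: TAMRA-labelled myosin IIA heavy-chain peptide probe, 5 nM / Compound: one dose per compound / Timing: polarization read 5 min after assay mix addition, stable 5–60 min / Benchmarks: neutral control DMSO, positive control TFP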
Each line names hits and unclear results; the compound was inactive in the other large screens; ! = a repeat was not active. Most compounds without a hit are left out; they make up all but 2% or so of the library.

COc1cccc(-c2ccc([C@@H]3[C@@H](CO)N4CCCCN(CC5CC5)C[C@H]34)cc2)c1	DENV2 CPE rescue 42.6
O=C(c1ccccn1)N1CC2(C1)[C@H](c1ccccc1)[C@H](CO)N2C(=O)CC1CC1	none
COc1ccc(-c2ccc3c(c2)[C@@H]2[C@@H](CCN2C(=O)CN2CCOCC2)[C@H](CO)N3)cc1	none
C[C@@H]1CCCCO[C@H](CN(C)Cc2ccncc2)[C@H](C)CN([C@@H](C)CO)C(=O)c2cc(NS(=O)(=O)c3ccccc3)ccc2O1	DENV2 CPE rescue 33 (no result: E-sel inducer)
CNC[C@@H]1OCCCC[C@@H](C)Oc2ccc(NC(=O)Nc3c(C)noc3C)cc2C(=O)N([C@H](C)CO)C[C@H]1C	DENV2 CPE rescue 22
COC(=O)c1cc(CNC(=O)C(C)NS(=O)(=O)c2ccc(C)c(C)c2)ccc1OC (stereo not drawn)	none
Cc1ccc(Nc2nnc(-c3ccc4c(c3)OCO4)o2)c(C)c1	none
CN(C)CC(=O)N1[C@@H](C#N)[C@H](c2ccc(C#CC3CCCC3)cc2)[C@@H]1CO	DENV2 CPE rescue 22.8
C[C@@H]1CN([C@@H](C)CO)S(=O)(=O)c2ccc(-c3ccccc3)cc2O[C@H]1CN(C)C(=O)c1ccc2c(c1)OCO2	none
O=c1[nH]c(=S)[nH]c2c1C(c1ccc(Cl)cc1)OC(CCc1ccccc1)C2 (stereo not drawn)	DENV2 CPE rescue 100.9 (no result: E-sel inducer)
Cc1ccc(NC(=O)COC(=O)Cc2c(F)cccc2Cl)cc1S(=O)(=O)N1CCOCC1	none
COc1cccc(-c2ccc([C@H]3[C@H]4CN(CC5CC5)CCCCN4[C@H]3CO)cc2)c1	none
COc1ccc2c3c([nH]c2c1)[C@@H](CO)N(Cc1ccc(F)cc1)CC31CN(C(=O)NC(C)C)C1	DENV2 CPE rescue 93.3 (no result: S100A4 MyoIIA)
COc1ccc(S(=O)(=O)N(C)C[C@H]2Oc3c(NS(=O)(=O)c4cccs4)cccc3C(=O)N([C@@H](C)CO)C[C@@H]2C)cc1	DENV2 CPE rescue 36
O=C(CNc1ccccc1)N/N=C/c1ccc2c(c1)OCO2	E-sel inducer 31
Cc1noc(C)c1NC(=O)Nc1ccc2c(c1)C(=O)N([C@H](C)CO)C[C@@H](C)[C@@H](CN(C)C(=O)Nc1ccccc1)OCCCC[C@@H](C)O2	DENV2 CPE rescue 23
Cc1cccc(-c2ccc([C@@H]3[C@@H](CO)N4CCCCN(C(=O)c5ccncc5)C[C@H]34)cc2)c1	none
CC[n+]1c(/C=C/C=C/N(C(C)=O)c2ccccc2)sc2cc(OC)ccc21	XiGFP reactiv 51.6, S100A4 MyoIIA 199.4 (no result: E-sel inducer)
COc1ccc(S(=O)(=O)N2CC[C@@H]3[C@H](CO)N(C)c4ccc(-c5ccc(F)cc5)cc4[C@@H]32)cc1	none
C[C@@H]1CN([C@@H](C)CO)C(=O)c2cc(NC(=O)Nc3ccc(F)cc3)ccc2O[C@@H](C)CCCCO[C@H]1CN(C)Cc1ccccc1	DENV2 CPE rescue 40.4
Cc1ccc(S(=O)(=O)N(C)CCCC(=O)Nc2cc(C)ccc2C)cc1	none
O=C(CCN1CCCCC1)N[C@H]1CC[C@H](CCn2cc(-c3ccccc3)nn2)O[C@@H]1CO	S100A4 MyoIIA 124
O=C(C[C@H]1CC[C@@H]2[C@H](COC[C@H](O)CN2C(=O)c2ccccc2)O1)Nc1ccc(-c2ccccc2)cc1	DENV2 CPE rescue 55.2
O=C(CCCN1C(=O)NC2(CCCC2)C1=O)Nc1cccc(S(=O)(=O)N2CCOCC2)c1	none (no result: E-sel inducer)
COCC(=O)N1CC[C@H]2[C@@H]1c1cc(-c3cccc(F)c3)ccc1N(C)[C@H]2CO	none
CC(=O)N1c2ccc(S(=O)(=O)NCCC(=O)N3CCCC(C)C3)cc2CC1C (stereo not drawn)	DENV2 CPE rescue 35 (no result: E-sel inducer)
CC(NC(=O)c1cccc(S(=O)(=O)N2CCN(Cc3ccccc3)CC2)c1)c1ccc(Br)cc1 (stereo not drawn)	DENV2 CPE rescue 24.9
CCCc1c(C(=O)Nc2cc(C(C)(C)C)on2)cnn1-c1ccccc1	DENV2 CPE rescue 28.9
CC(C)(C)NC(=O)C(c1ccncc1)n1c(-c2ccc(C(F)(F)F)cc2)nc2ccccc21 (stereo not drawn)	none
O=C(Nc1ccc(Cl)cc1)NC1CCCCNC1=O (stereo not drawn)	none
CS(=O)(=O)N1[C@H](CO)[C@@H](c2ccc(C#CC3CC3)cc2)[C@@H]1C#N	DENV2 CPE rescue 26.2
CO[C@H]1CN(C)C(=O)c2ccc(NS(C)(=O)=O)cc2OC[C@@H](C)N(C(=O)CC2CC2)C[C@H]1C	none
OCCN1CCN(c2nc3ccccc3nc2-c2ccccc2)CC1	none
O=C(Nc1ccc(F)cc1)N[C@@H]1CC[C@@H](CCn2cc(-c3ccc(F)cc3)nn2)O[C@H]1CO	DENV2 CPE rescue 21.7
C[C@@H]1CN([C@H](C)CO)C(=O)Cc2cc(NS(=O)(=O)c3ccc(Cl)cc3)ccc2O[C@H]1CN(C)Cc1ccc(C(=O)Nc2ccccc2N)cc1	DENV2 CPE rescue 71.2
O=C(Nc1cccc(C(=O)N2CCN(c3ccccc3)CC2)c1)c1ccco1	none
COc1cccc(-c2ccc([C@H]3[C@H](CO)N4CCCCN(CC5CC5)C[C@@H]34)cc2)c1	DENV2 CPE rescue 42.1, S100A4 MyoIIA 127.2
COc1cc(Cl)ccc1OCc1cc(C(=O)N2CCN(c3ccccn3)CC2)no1	none
C[C@@H]1CN([C@H](C)CO)C(=O)c2cccc(N(C)C)c2O[C@@H]1CN(C)C(=O)Nc1ccc2c(c1)OCO2	DENV2 CPE rescue 26.9
COc1cc(NC(=O)CSc2c3c(nc4ccccc24)CCC3)cc(OC)c1OC	DENV2 CPE rescue 70
CCOC(=O)C1=C(c2ccccc2)NC(N)=NC1c1ccc(OCc2ccc(C(=O)OC)cc2)cc1 (stereo not drawn)	none (no result: E-sel inducer)
C/C=C/c1ccc([C@@H]2[C@H](CO)N(C(=O)C3CCCC3)C23CN(C(=O)NC(C)C)C3)cc1	none
Cc1ccc(-n2c(C)nnc2SCC(=O)N(C)C2CCS(=O)(=O)C2)cc1 (stereo not drawn)	none (no result: E-sel inducer)
CN(C)CC(=O)Nc1ccc2c(c1)[C@@H]1C[C@@H](CC(=O)NC3CCCCC3)O[C@H](CO)[C@@H]1O2	DENV2 CPE rescue 86
Cc1cccc(-c2ccc([C@H]3[C@@H](CO)N4CCCCN(S(=O)(=O)c5cccc(C)c5)C[C@H]34)cc2)c1	DENV2 CPE rescue 55
CCOC(=O)C1(C)CCN1C(=O)Cc1ccc(OC)cc1 (stereo not drawn)	DENV2 CPE rescue inconclusive
CN(CC(=O)Nc1ccc(F)cc1)CC(=O)N1CCc2ccccc21	DENV2 CPE rescue inconclusive
O=C(OCCN1C(=O)c2ccccc2C1=O)C1CC(O)CN1S(=O)(=O)c1ccc(Cl)cc1 (stereo not drawn)	none
C[C@H]1CN([C@@H](C)CO)S(=O)(=O)c2ccc(Br)cc2O[C@H]1CN(C)C(=O)CN(C)C	DENV2 CPE rescue 38!
C[C@@H]1CN([C@H](C)CO)C(=O)Cc2cc(NC(=O)Nc3ccccc3)ccc2O[C@@H]1CN(C)Cc1ccc(Cl)c(Cl)c1	none
Cc1cccc(S(=O)(=O)N2CC[C@@H]3[C@@H](CO)N(C)c4ccc(Br)cc4[C@@H]32)c1	none
CN1CCC(=O)N([C@H](COc2ccccc2)Cc2ccccc2)CC1	DENV2 CPE rescue 20.0
